# ChEMBL document CHEMBL1932940, “Xanthohumol induces apoptosis in human malignant glioblastoma cells by increasing reactive oxygen species and activating MAPK pathways” (J Nat Prod, 2011)
# Active and inactive are the calls of the source. The rule behind the calls is not given here.
# Columns and labels:
# T98G [1] = assay: Induction of apoptosis in human T98G cells assessed as increase in ROS production at 20 uM after 48 hrs by DCFH-DA staining-based flow cytometric analysis in presence of 5 mM NAC; assay type: functional, cell-based
# T98G [2] = assay: Induction of apoptosis in human T98G cells assessed as increase in subG1 population after 24 to 48 hrs by propidium iodide staining based flow cytometric analysis; assay type: functional, cell-based
# Method in brief: (§1)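 Cells treated 1−50 μM for 24 or 48 h, washed in PBS, resuspended in 0.1% sodium citrate, 0.1% Triton X-100, 50 μg/mL propidium iodide, 30 min at 4 °C in dark. Nuclei analyzed by flow cytometry, DNA on log scale, debris gated out; percent hypodiploid (sub-G1) nuclei reported. Three experiments in triplicate.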
# T98G [3] = assay: Induction of apoptosis in human T98G cells assessed as decrease in Bcl-2 expression at 20 uM after 48 hrs by Western blot analysis in presence of 5 mM NAC; assay type: functional, cell-based
# Method in brief: (§2)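 T98G exposed to 20 μM for various times (0−48 h), NAC 5 mM where stated. Total lysates, or digitonin-permeabilized cytosolic and mitochondrial fractions (10000g, 15 min, 4 °C) for cytochrome c, blotted for caspase-3, caspase-9, PARP (1:1000), Bcl-2 (1:500), cytochrome c; β-actin loading control; ECL detection. Three experiments.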
# T98G [4] = assay: Induction of apoptosis in human T98G cells assessed as increase in cleaved PARP protein level at 20 uM after 24 hrs by Western blot analysis; assay type: functional, cell-based; method in brief: as §2
# T98G [5] = assay: Induction of apoptosis in human T98G cells assessed as increase in mitochondrial depolarization at 20 uM by […] fluorescence analysis; assay type: functional, cell-based; details: TDE = time-dependent effect
# Method in brief: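 T98G treated with 20 μM for 4−24 h (NAC 5 mM where stated), then loaded with 5 nM TMRE for 30 min at 37 °C; fluorescence by flow cytometry (FL-2); percentage of cells with depolarized mitochondria reported. Three experiments in triplicate (n = 3 for NAC set).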
# T98G [6] = assay: Induction of apoptosis in human T98G cells assessed as increase in ROS production at 20 uM measured every 5 mins for 5 to 120 mins by DCFH-DA staining-based flow cytometric analysis in presence of 5 mM NAC; assay type: functional, cell-based
# Method in brief: (§3)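 T98G incubated with 20 μM, with or without 5 mM NAC pretreatment, for 5−120 min or 24 h; washed, resuspended at 2 × 10^5 cells/mL in HBSS with 10 μM DCFH-DA, 20 min at 37 °C; DCF fluorescence read by flow cytometry (FL1), also viewed by fluorescence microscopy.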
# T98G [7] = assay: Induction of apoptosis in human T98G cells at 20 uM after 48 hrs by flow cytometric analysis pretreated with 5 uM JNK inhibitor SP600125 for 1 hr; assay type: functional, cell-based
# Method in brief: (§4)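 T98G pretreated with PD98059 (20 μM, 30 min), SB203580 (5 μM, 1 h) or SP600125 (5 μM, 1 h), then exposed to 20 μM for 48 h; hypodiploid nuclei quantified by propidium iodide flow cytometry. Means ± SEM, three experiments in triplicate.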
# T98G [8] = assay: Anticancer activity against human T98G cells assessed as decrease in cell viability after 48 hrs by MTT assay; assay type: functional, cell-based
# Method in brief: (§5)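 Cells (T98G, U87-MG, NHA; 3 × 10^4 per well) plated, next day exposed to serial dilutions (1−50 μM) for 48 h at 37 °C, 5% CO2. MTT (5 mg/mL) added for 3 h; crystals solubilized in 50% DMF/20% SDS pH 4.5; OD at 620 nm. Viability = % of DMSO (0.1% final) controls. Means ± SEM, three experiments in triplicate.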
# T98G [9] = assay: Induction of apoptosis in human T98G cells assessed as increase in ROS production at 20 uM after 24 hrs by DCFH-DA staining-based flow cytometric analysis in presence of 5 mM NAC; assay type: functional, cell-based; method in brief: as §3
# [10] = biological target: MAP kinase p38 (Homo sapiens) (UniProt O15264+Q15759+Q16539+P53778); assay: Induction of p38 phosphorylation in human T98G cells at 20 uM after 30 to 60 mins for 2 hrs by Western blot analysis; assay type: cell-based
# Method in brief: (§6)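 T98G exposed to 20 μM for 5−120 min or 24 h, with or without 5 mM NAC. Lysates (Tris/deoxycholate/SDS/IGEPAL with protease and phosphatase inhibitors) immunoblotted with anti-p-ERK, ERK1/2 (1:1000), p-p38, p38; ECL detection; phospho signals normalized to total ERK1/2 or p38. Three experiments.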
# [11] = biological target: T1, Mitogen-activated protein kinase; ERK1/ERK2 (Homo sapiens) (UniProt P27361+P28482); assay: Induction of Erk1/2 phosphorylation in human T98G cells at 20 uM measured after 24 hrs by Western blot analysis; assay type: cell-based; method in brief: as §6
# T98G [12] = assay: Induction of apoptosis in human T98G cells after 48 hrs by propidium iodide staining-based flow cytometric analysis; assay type: functional, cell-based; method in brief: as §1
# [13] = biological target: T1, Mitogen-activated protein kinase; ERK1/ERK2 (Homo sapiens); assay: Induction of Erk1/2 phosphorylation in human T98G cells at 20 uM measured every 5 mins for 2 hrs by Western blot analysis; assay type: cell-based; method in brief: as §6
# T98G [14] = assay: Induction of apoptosis in human T98G cells assessed as decrease in Bcl-2 expression at 20 uM after 48 hrs by Western blot analysis; assay type: functional, cell-based; method in brief: as §2
# T98G [15] = assay: Anticancer activity against human T98G cells assessed as decrease in cell viability at 50 uM after 48 hrs by MTT assay; assay type: functional; method in brief: as §5
# U-87MG ATCC = assay: Anticancer activity against human U87MG cells assessed as decrease in cell viability at 50 uM after 48 hrs by MTT assay; assay type: functional, cell-based; method in brief: as §5
# T98G [16] = assay: Induction of cell cycle arrest in human T98G cells assessed as accumulation at S phase at 1 to 20 uM after 48 hrs by flow cytometric analysis; assay type: functional, cell-based
# Method in brief: (§7)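 2 × 10^5 cells per dish exposed 48 h (1−20 μM per legend); harvested, fixed in cold 70% ethanol at −20 °C, stained with propidium iodide plus RNase A (100 U/mL) 30 min at room temperature; percentage in G1, S, G2/M by flow cytometry. Three experiments in triplicate.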
# [17] = biological target: T1, Mitogen-activated protein kinase; ERK1/ERK2 (Homo sapiens); assay: Induction of Erk1/2 phosphorylation in human T98G cells at 20 uM measured after 24 hrs by Western blot analysis in presence of 5 mM of NAC; assay type: cell-based; method in brief: as §6
# T98G [18] = assay: Induction of apoptosis in human T98G cells assessed as increase in caspase-3 expression level at 20 uM after 24 hrs by Western blot analysis; assay type: functional, cell-based; method in brief: as §2
# T98G [19] = assay: Induction of apoptosis in human T98G cells assessed as decrease in Bcl-2 expression at 20 uM by Western blot analysis; assay type: functional, cell-based; details: TDE = time-dependent effect; method in brief: as §2
# [20] = biological target: Mitogen-activated protein kinase 9 (Homo sapiens) (UniProt P45984); assay: Induction of JNK phosphorylation in human T98G cells at 20 uM after 30 to 60 mins for 2 hrs by Western blot analysis; assay type: cell-based
# U-87 MG = assay: Induction of cell cycle arrest in human U87MG cells assessed as accumulation at G0/G1 phase at 1 to 20 uM after 48 hrs by flow cytometric analysis; assay type: functional, cell-based; details: U-87MG ATCC; method in brief: as §7
# T98G [21] = assay: Induction of apoptosis in human T98G cells assessed as increase in ROS production at 20 uM after 24 hrs by DCFH-DA staining-based flow cytometric analysis; assay type: functional, cell-based; method in brief: as §3
# T98G [22] = assay: Induction of apoptosis in human T98G cells at 20 uM after 48 hrs by flow cytometric analysis pretreated with 5 uM p38 inhibitor SB203580 for 1 hr; assay type: functional, cell-based; method in brief: as §4
# T1 sequence (P27361 whole entry, looked up): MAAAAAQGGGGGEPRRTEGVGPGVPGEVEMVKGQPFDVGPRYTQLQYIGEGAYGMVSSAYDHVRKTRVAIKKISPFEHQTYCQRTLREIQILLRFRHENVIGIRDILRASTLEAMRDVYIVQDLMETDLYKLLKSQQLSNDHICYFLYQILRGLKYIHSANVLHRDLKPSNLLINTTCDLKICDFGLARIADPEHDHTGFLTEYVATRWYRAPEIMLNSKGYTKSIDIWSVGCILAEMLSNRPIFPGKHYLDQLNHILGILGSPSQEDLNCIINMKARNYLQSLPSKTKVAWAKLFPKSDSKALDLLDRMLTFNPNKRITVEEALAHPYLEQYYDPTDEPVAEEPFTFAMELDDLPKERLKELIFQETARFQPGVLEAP
# T1 sequence (P28482 whole entry, looked up): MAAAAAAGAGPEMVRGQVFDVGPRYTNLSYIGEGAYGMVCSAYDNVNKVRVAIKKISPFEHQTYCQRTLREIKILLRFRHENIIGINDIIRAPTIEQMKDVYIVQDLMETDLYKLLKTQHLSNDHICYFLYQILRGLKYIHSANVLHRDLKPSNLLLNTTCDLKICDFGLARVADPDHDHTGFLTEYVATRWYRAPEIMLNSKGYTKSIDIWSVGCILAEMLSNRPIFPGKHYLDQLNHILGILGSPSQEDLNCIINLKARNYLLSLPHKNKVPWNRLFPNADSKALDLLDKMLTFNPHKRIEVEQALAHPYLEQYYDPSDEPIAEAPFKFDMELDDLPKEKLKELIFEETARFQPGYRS
# Mitogen-activated protein kinase 9 (Homo sapiens), sequence (P45984 whole entry, looked up): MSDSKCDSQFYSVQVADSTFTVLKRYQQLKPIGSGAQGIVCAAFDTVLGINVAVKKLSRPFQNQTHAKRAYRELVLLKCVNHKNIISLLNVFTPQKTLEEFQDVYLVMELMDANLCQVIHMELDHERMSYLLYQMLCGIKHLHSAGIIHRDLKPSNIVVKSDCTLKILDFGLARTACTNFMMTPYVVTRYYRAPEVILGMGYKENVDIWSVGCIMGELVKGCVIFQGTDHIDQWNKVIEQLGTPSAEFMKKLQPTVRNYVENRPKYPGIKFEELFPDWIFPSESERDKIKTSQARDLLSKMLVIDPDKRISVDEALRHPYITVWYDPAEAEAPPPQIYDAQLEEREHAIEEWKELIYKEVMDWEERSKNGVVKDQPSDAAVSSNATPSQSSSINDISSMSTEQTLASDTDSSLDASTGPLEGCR
compound,measurement,setting,value
COc1cc(O)c(CC=C(C)C)c(O)c1C(=O)/C=C/c1ccc(O)cc1 [XANTHOHUMOL],Activity,T98G [1],inactive
same,Activity,T98G [2],Dose-dependent effect
same,Activity,T98G [3],inactive
same,Activity,T98G [4],Active
same,Activity,T98G [5],tde
same,Activity,T98G [6],inactive
same,Activity,T98G [7],Active
same,Activity,T98G [8],Dose-dependent effect
same,Activity,T98G [9],inactive
same,Activity,[10],Active
same,Activity,[11],Active
same,Activity,T98G [12],Dose-dependent effect
same,Activity,[13],Active
same,Activity,T98G [14],Active
same,Activity,T98G [15],70%
same,Activity,U-87MG ATCC,Active
same,Activity,T98G [16],inactive
same,Activity,[17],inactive
same,Activity,T98G [18],Active
same,Activity,T98G [19],tde
same,Activity,[20],inactive
same,Activity,U-87 MG,inactive
same,Activity,T98G [21],Active
same,Activity,T98G [22],inactive
